Assay outcomes: PubChem, several laboratories
Sampled rows, rich in hits. Any-hit rate of the full collection: about 4.3%.
SMARCA2 act: increases SMARCA2 function in MMTV reporter cells; MG213 cells, MMTV-luciferase reporter, dexamethasone, overnight; activation, % at 9.1 µM; 370,000 tested, 1% active; AID 652017; in the data active = activation above about 7.8%
SR-BI DiI inh: mouse SR-BI HDL lipid transfer inhibition. 320,000 tested, 0.96% active. AID 488896. Q61009. ldlA[mSR-BI] CHO cells, DiI-HDL uptake fluorescence, 3 h. inhibition, % at 12.5 µM;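 active = mean replicate inhibition of at least 70% and a set share of replicates each scoring 70 or more; inconclusive = meets just one of the two criteria; inactive = fails both criteria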
Target sequence (Q61009 whole entry, looked up): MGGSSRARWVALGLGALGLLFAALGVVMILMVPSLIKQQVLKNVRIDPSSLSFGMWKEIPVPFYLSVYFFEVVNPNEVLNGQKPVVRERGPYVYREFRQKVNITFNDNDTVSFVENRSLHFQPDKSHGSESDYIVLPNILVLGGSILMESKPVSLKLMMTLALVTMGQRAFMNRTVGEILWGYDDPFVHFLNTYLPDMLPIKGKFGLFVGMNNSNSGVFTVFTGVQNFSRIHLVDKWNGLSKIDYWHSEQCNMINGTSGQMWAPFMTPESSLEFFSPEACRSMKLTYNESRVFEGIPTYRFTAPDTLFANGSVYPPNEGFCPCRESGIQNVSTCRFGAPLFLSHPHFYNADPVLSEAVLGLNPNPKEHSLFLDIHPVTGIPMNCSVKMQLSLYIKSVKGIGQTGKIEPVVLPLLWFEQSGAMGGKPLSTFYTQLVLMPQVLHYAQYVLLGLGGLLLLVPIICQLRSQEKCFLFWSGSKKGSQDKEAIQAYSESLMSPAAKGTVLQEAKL
Yeast superoxide: lowers age-related superoxide in aged yeast cells. 330,000 tested, 0.18% active. AID 2690. S. cerevisiae aged cells, superoxide DHE fluorescence; hits give low values. superoxide response (% of plate mean), % at 10 µM;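 active = superoxide response under a set limit, about three screen SD below normal, cut at about 65% in these data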;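 note: yeast aged for seven days with compound at 30 °C before DHE staining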
SR-BI uptake up: activators of SR-BI mediated HDL lipid uptake | activation, % at 12.5 µM | AID 504775 | CHO ldlA[mSR-BI] cells, DiI-HDL uptake fluorescence, 3 h; 100 = double the neutral-control signal | 320,000 tested, 0.096% active;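 active = mean replicate activation of at least 60% and every replicate at or above 60%; inconclusive = mean or all-replicate condition met, but not both; inactive = mean below 60% and not all replicates reaching 60%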
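Test system: SR-BI-overexpressing, LDLR-lacking CHO cells. Measured by: DiI fluorescence, bottom read. Medium: Ham's F12 with 0.5% BSA, HEPES 25 mM, pH 7.4. Timing: 3 h uptake period with compound, 37 °C.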
AHR act: activates the human aryl hydrocarbon receptor; P35869; AHR-responsive luciferase reporter cells, luminescence; activation, % at 5 µM; 320,000 tested, 2.5% active; AID 2796; in the data active = activation above about 47%
Lipid droplet: hepatic lipid droplet formation modulation; AML12 mouse hepatocytes, oleate lipid droplets, BODIPY imaging; inhibition, % at 6.5 µM; 240,000 tested, 0.4% active;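 active = lipid droplet intensity inhibited by at least 50%, with more than 500 cells counted; inconclusive = wells with under 300 cells, treated as cytotoxic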
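Test system: AML12 mouse liver cells; schedule: overnight exposure; technique: high-content imaging of BODIPY-stained droplets and DAPI nuclei; read-out: % inhibition of corrected integrated BODIPY droplet signal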
Hits are given with their value; 0 = inactive; ? = inconclusive; - = not tested or not shown.

SMILES	SMARCA2 act	SR-BI DiI inh	Yeast superoxide	SR-BI uptake up	AHR act	Lipid droplet
O=C(NNc1nc2ccccc2s1)Nc1ccc(Cl)c(Cl)c1	0	-	0	-	0	0
O=S(=O)(Nc1ccc(-c2nc3cccnc3s2)cc1)c1ccc(Cl)s1	0	0	0	0	69	0
C[C@@H]1CN([C@@H](C)CO)C(=O)CCCn2cc(nn2)CO[C@H]1CN(C)C(=O)Cc1ccccc1	0	-	-	-	-	-
CCn1c(SCC(=O)c2c[nH]c3ccccc23)nnc1-c1cccs1	0	0	0	0	0	0
COc1cccc2c1[C@H](/C=C/c1ccccc1)[C@@H]([C@H](O)COC(C)=O)OC2	0	-	-	-	-	-
COCc1cc(C)c2c(N)c(C#N)sc2n1	7.9	0	0	0	0	0
C=CCc1ccccc1OCCSc1nc2ccc([N+](=O)[O-])cc2s1	0	0	0	0	55.6	0
Cc1nc(NC(=O)C2CC2)sc1C(=O)Nc1ccccc1	0	0	0	0	0	0
O=C(/C=C/c1ccco1)NC(=S)Nc1cccc(-c2nc3ccccc3o2)c1	0	0	0	0	56.8	-
COc1nc(OC)nc(N2CCC(C(=O)NCc3cccc(OC)c3OC)CC2)n1	0	-	-	-	-	-
CN1C(=O)c2cc(NC(=O)C3CCOCC3)ccc2OC[C@@H]2O[C@@H](CC(=O)NCc3ccccc3F)CC[C@@H]21	0	-	-	-	-	-
Cc1noc(/C=C/N(C)C)c1S(=O)(=O)N1CCCC(C(=O)NCc2cccs2)C1 (configuration not stated)	0	0	0	0	0	-
COc1ccc(S(=O)(=O)N2CCC(C)CC2)cc1OC	0	76	0	0	0	0
CCOc1ccc(-n2c(SCC(=O)Nc3cc(OC)c([N+](=O)[O-])cc3C)nc3ccccc32)cc1	0	81.9	0	0	0	0
NC(=S)N/N=C1\CCOc2ccc(Cl)cc21	0	73	0	0	0	0
CCn1cc(C2=NC(CCSC)CO2)c2ccccc21 (configuration not stated)	0	0	0	0	0	0
COC(=O)c1ccc(/C=C/c2c(-c3ccsc3)sc3ccccc23)cc1	0	79	0	0	0	0
NC(=O)c1cc([N+](=O)[O-])c(Cl)cc1NCc1ccccn1	0	0	0	0	66.6	-
CCOC(=O)c1c(NC(=O)C(C)NCc2ccco2)sc2c1CCC(C)C2 (configuration not stated)	0	0	0	0	50.6	0
COc1ccc(S(=O)(=O)Nc2ccc(O)c3ccccc23)cc1	0	0	0	0	61	0
O=[N+]([O-])c1cccc(-c2nc(-c3cccs3)c(-c3cccs3)[nH]2)c1	0	91	0	0	63	-
FC(F)(F)Oc1cccc(Cn2ccc3ccc(-c4ccc5ccn(Cc6ccccc6)c5c4)cc32)c1	0	-	-	-	-	-
Oc1ccc(-c2cn3c(n2)SCC3)cc1	0	0	0	-	65.3	0
COC(=O)C1=C(C)N(Cc2cccc(C(F)(F)F)c2)C(=NCc2ccc(OC)cc2)NC1c1ccccc1 (configuration not stated)	0	-	-	-	-	-
O=C(NCc1cccc(F)c1)C1CCN(C(=O)c2sccc2-n2cccc2)CC1	0	0	0	0	0	0
SMILES	SMARCA2 act	SR-BI DiI inh	Yeast superoxide	SR-BI uptake up	AHR act	Lipid droplet
COc1ccc(-c2nn(-c3ccccc3)cc2/C=N/NS(=O)(=O)c2ccccc2)cc1	0	0	0	0	49.9	-
CCOC(=O)[C@@]12CN(C(=O)OC(C)(C)C)CC=C1N(Cc1ccc(OC)cc1)C(=O)[C@H]2CC(=O)NCC12CC3CC(CC(C3)C1)C2	0	-	-	-	-	-
COc1ccc(Nc2nc(-c3ccc(OC)cc3)c(CCC(=O)O)s2)cc1	0	-	0	-	0	0
COC(=O)C1CCC(CNC(=O)C(Cc2ccc3c(c2)OCO3)NC(C)=O)CC1 (configuration not stated)	0	-	-	-	-	-
COc1ccc(CC(=O)Nc2ccc(-c3noc(COc4ccccc4C)n3)cc2)cc1	0	0	0	0	0	0
O=C(CN1CCc2onc(-c3cccc(-n4cc(CO)nn4)c3)c2C1=O)N1CCOCC1	0	-	-	-	-	-
COc1ccc2c(c1)CCCN2C(=O)C1CCCN(S(=O)(=O)c2cccs2)C1 (configuration not stated)	0	-	-	-	-	-
O=C(Nc1nccs1)c1cc(Cl)nc2ccccc12	0	0	0	0	68.0	0
Cc1cc(/C=N/NC(N)=S)c(C)n1-c1ccc(Cl)c(Cl)c1	0	81	0	0	0	0
COC(=O)[C@H](C(C)C)N1Cc2nnn(Cc3ccccc3)c2C=CS1(=O)=O	0	-	-	-	-	-
C[C@@H]1CN([C@H](C)CO)C(=O)c2cc(NS(=O)(=O)c3ccccc3)ccc2O[C@@H](C)CCCCO[C@@H]1CN(C)Cc1ccc(Cl)c(Cl)c1	0	-	-	-	-	-
CCn1c2ccccc2c2nnc(SCC(=O)NC(CC(C)C)C(=O)OC)nc21 (configuration not stated)	7.8	0	0	0	0	-
CCCCCNC(=O)C(=O)C1C(=O)Nc2ccccc21 (configuration not stated)	0	0	56.0	0	0	0
COC(=O)c1cc2c(c3c4ccccc4n(S(=O)(=O)c4ccc(OC)cc4)c13)C(=O)N(Cc1ccc(N(C)C)cc1)C2	0	-	-	-	-	-
O=C(NCCCn1ccnc1)c1cc([N+](=O)[O-])cc([N+](=O)[O-])c1	0	0	0	0	48.4	0
O=C(Nc1nccs1)c1cc(N2CCOCC2)nc2ccccc12	0	0	0	0	76.1	-
Cc1ccc2nc(-c3ccco3)c(Cc3ccccc3C(F)(F)F)n2c1	0	-	-	-	-	-
CCc1nnn2c1Cn1c3ccccc3c(=O)n1[C@@H](C)C2	0	-	-	-	-	-
CCOC(=O)Cc1cc(-c2ccc(F)cc2)nc2ccc3ccccc3c12	0	0	0	0	60.6	0
O=C1[C@H](c2ccccc2)[C@@H](c2ccncc2)N1c1ccncc1	0	-	-	-	-	-
COc1cc(NC(=O)COc2ccc(-n3cnnn3)cc2)c(OC)cc1Cl	0	0	0	0	0	0
C/C(=N/NC(=O)c1cccs1)c1c(C)[nH]n(-c2nc3ccccc3s2)c1=O	0	106.7	0	0	0	0
N#Cc1cc2ccccc2nc1SCC(=O)NC1CC1	0	0	0	0	64.0	0
CCOc1ccc(Nc2nc3cc(S(=O)(=O)CC)ccc3o2)cc1	0	-	0	-	64	0
COc1ccc(OC)c(Nc2nc(-c3ccncc3)nc3ccccc23)c1	0	0	0	0	-	0
COc1ccc2c(c1)c1nnc(SCC(=O)NC3CC3)nc1n2C	0	0	0	0	72.0	0
O=C(O)CCn1c2ccccc2c2nc3ccccc3nc21	0	0	0	0	60	0
